According to ChEMBL document CHEMBL1133742, “17beta-O-Aminoalkyloximes of 5beta-androstane-3beta,14beta-diol with digitalis-like activity: synthesis, cardiotonic activity, structure-activity relationships, and molecular modeling of the Na(+),K(+)-ATPase receptor” (J Med Chem, 2000):
pEC50, pIC50: −log10 of the molar value.

Assays:
[1] = Percent increase in force of contraction in vitro determined using electrically driven guinea pig left atrium.; assay type: functional; conditions: Cavia porcellus, Cardiac atrium
Method in brief: (§1)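 Isolated guinea pig atria in solution bubbled with 95% O2/5% CO2, field-stimulated by platinum electrodes at 1 Hz (1 ms square pulses, twice threshold voltage). After 60 min equilibration, cumulative concentrations added, each held until maximal response or arrhythmia.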

[2] = molecular target: Sodium/potassium-transporting ATPase; assay: In vitro inhibitory concentration against dog kidney Na+/K+ ATPase; assay type: protein-complex assay, Canis lupus familiaris
Method in brief: (§2)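 Na+,K+-ATPase isolated and purified from dog kidney. Inhibition measured as percent hydrolysis of 32P-ATP with versus without compound. […] Single-concentration entries report percent inhibition at the stated concentration. Compounds tested within 1–4 h of dissolution.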

Cavia porcellus = species: Cavia porcellus; assay: Concentration producing 50% of the maximal increase in the force of contraction in isolated guinea pig left atrium; assay type: functional; conditions: Cardiac atrium; method in brief: as §1
[3] = Compound at 100 uM was tested in vitro for the inhibition of dog kidney Na+/K+ ATPase; conditions: Canis lupus familiaris, target entry is the homologue from another species; method in brief: as §2
[4] = molecular target: Sodium/potassium-transporting ATPase subunit alpha-1 (Canis lupus familiaris, UniProt P50997); assay: In vitro inhibitory concentration against dog kidney Na+,K+-ATPase
Method in brief: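 Na+,K+-ATPase isolated and purified from dog kidney. Inhibition measured as percent hydrolysis of 32P-ATP with versus without compound. Single-concentration entries report percent inhibition at the stated concentration. Compounds tested within 1–4 h of dissolution.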

[5] = In vitro maximum inotropic effect on contractile force of an electrically driven guinea pig left atrium.; assay type: functional, Cavia porcellus, Cardiac atrium; method in brief: as §1

Compound | Emax [1] [%] | pIC50 [2] | pEC50 (Cavia porcellus) | inhibition [3] [%] | pIC50 [4] | Concentration giving maximal inotropic effect [5] [µM]
C[C@]12CC[C@H](O)C[C@H]1CC[C@@H]1[C@@H]2CC[C@]2(C)[C@@H](/C=C/C=C/CCN)CC[C@]12O | 98 | 7.10 | 6.42 |  |  | 
CONCCC[C@H]1CC[C@]2(O)[C@@H]3CC[C@@H]4C[C@@H](O)CC[C@]4(C)[C@H]3CC[C@]12C |  | < 4.00 |  | 40 |  | 
C/C(C=O)=C\[C@H]1CC[C@]2(O)[C@@H]3CC[C@@H]4C[C@@H](O)CC[C@]4(C)[C@H]3CC[C@]12C |  |  |  |  | 5.80 | 
C[C@]12CC[C@H](O)C[C@H]1CC[C@@H]1[C@@H]2CC[C@]2(C)[C@@H](CCC=O)CC[C@]12O |  |  |  |  | 4.40 | 
CCCO/N=C/C(C)=C/[C@H]1CC[C@]2(O)[C@@H]3CC[C@@H]4C[C@@H](O)CC[C@]4(C)[C@H]3CC[C@]12C |  | < 5.00 |  | 40 |  | 
CN(C)CCCO/N=C/[C@H]1CC[C@]2(O)[C@@H]3CC[C@@H]4C[C@@H](O)CC[C@]4(C)[C@H]3CC[C@]12C | 235 | 6.60 | 5.89 |  |  | 
CONC[C@H]1CC[C@]2(O)[C@@H]3CC[C@@H]4C[C@@H](O)CC[C@]4(C)[C@H]3CC[C@]12C |  | 4.10 |  |  |  | 
CN(C)CCO/N=C/[C@H]1CC[C@]2(O)[C@@H]3CC[C@@H]4C[C@@H](O)CC[C@]4(C)[C@H]3CC[C@]12C | 39 | 6.00 |  |  |  | 
CC(/C=N/OCCO)=C\[C@H]1CC[C@]2(O)[C@@H]3CC[C@@H]4C[C@@H](O)CC[C@]4(C)[C@H]3CC[C@]12C | 175 | 5.10 | 4.64 |  |  | 300
C[C@]12CC[C@H](O)C[C@H]1CC[C@@H]1[C@@H]2CC[C@]2(C)[C@@H](/C=N/OCC(=O)O)CC[C@]12O |  | < 4.00 |  | 0 |  | 
CC(/C=N/OCCN(C)C)=C\[C@H]1CC[C@]2(O)[C@@H]3CC[C@@H]4C[C@@H](O)CC[C@]4(C)[C@H]3CC[C@]12C.O=C(O)/C=C/C(=O)O | 146 | 7.22 | 7.15 |  |  | 0.3
CN(C)CCCO/N=C/C=C1\CC[C@]2(O)[C@@H]3CC[C@@H]4C[C@@H](O)CC[C@]4(C)[C@H]3CC[C@]12C |  | 3.80 |  |  |  | 
CN(C)CCON(C)C[C@H]1CC[C@]2(O)[C@@H]3CC[C@@H]4C[C@@H](O)CC[C@]4(C)[C@H]3CC[C@]12C |  | < 4.00 |  | 20 |  | 
CN(C)CCCCO/N=C/[C@H]1CC[C@]2(O)[C@@H]3CC[C@@H]4C[C@@H](O)CC[C@]4(C)[C@H]3CC[C@]12C | 214 | 5.70 | 5.33 |  |  | 
C[C@]12CC[C@H](O)C[C@H]1CC[C@@H]1[C@@H]2CC[C@]2(C)[C@@H](/C=C/C=O)CC[C@]12O | 45 |  | 5.40 |  | 6.60 | 
C[C@]12CC[C@H](O)C[C@H]1CC[C@@H]1[C@@H]2CC[C@]2(C)[C@@H](/C=C/C=C/CCCN)CC[C@]12O | 73 |  | 7.46 |  | 6.49 | 0.1
C[C@]12CC[C@H](O)C[C@H]1CC[C@@H]1[C@@H]2CC[C@]2(C)[C@@H](/C=C/C=N/OCCN)CC[C@]12O | 155 | 7.70 | 7.30 |  |  | 0.3
C[C@]12CC[C@H](O)C[C@H]1CC[C@@H]1[C@@H]2CC[C@]2(C)[C@@H](/C=C/C=N\OCC(=O)O)CC[C@]12O |  | < 4.00 |  | 40 |  | 
CO/N=C/C(C)=C/[C@H]1CC[C@]2(O)[C@@H]3CC[C@@H]4C[C@@H](O)CC[C@]4(C)[C@H]3CC[C@]12C |  | 5.00 |  |  |  | 
CN(C)CCO/N=C1\CC[C@]2(O)[C@@H]3CC[C@@H]4C[C@@H](O)CC[C@]4(C)[C@H]3CC[C@]12C |  | < 4.00 |  |  |  | 
C[C@]12CC[C@H](O)C[C@H]1CC[C@@H]1[C@@H]2CC[C@]2(C)/C(=C/C=N\OCCCN)CC[C@]12O |  | < 4.00 |  |  |  | 
